Assays:
[1] = Biodistribution in Stomach of athymic mouse xenografted with human SJSA-1 cells at 166.5 kBq, iv after 30 mins by automated gamma counting method; format: ADME, organism-based; conditions: in vivo, 0.5 h
How it was run: (§1)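 Athymic mice bearing flank SJSA-1 xenografts received 125I-SIB-labeled peptide (166.5 kBq, 100 μL) by tail vein; groups of five per time point. Tumor, blood and organs were taken at 0.5–24 h and counted by gamma counter; values expressed as %ID/g.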

[2] = Biodistribution in Muscle of athymic mouse xenografted with human SJSA-1 cells at 166.5 kBq, iv after 30 mins by automated gamma counting method; format: ADME, organism-based, Muscle tissue; conditions: in vivo, 0.5 h
How it was run: (§2)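 125I-labeled peptide (166.5 kBq in 100 μL) was injected via tail vein into athymic mice bearing flank SJSA-1 xenografts, n = 5 per time point. Tumors, blood and major organs were gamma-counted at 0.5, 2, 6 and 24 h post-injection. Values are %ID/g.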

[3] = Stability in human serum assessed as intact peptide level at 37 degC incubated for 1 hr by RP-HPLC analysis; format: ADME, cell-free; conditions: read-out: Drug uptake
How it was run: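 125I-labeled peptide was incubated in human serum at 37 °C for up to 72 h. Aliquots were run by RP-HPLC (RP-18 column, ethanol/0.05 M sodium acetate pH 5.5 gradient, 1 mL/min), and intact peptide was expressed as percentage of injected activity.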

[4] = Biodistribution in Urinary bladder of athymic mouse xenografted with human SJSA-1 cells at 166.5 kBq, iv after 6 hrs by automated gamma counting method; format: ADME, organism-based; conditions: in vivo; how it was run: as §1
[5] = Drug uptake in MDM2-amplified human SJSA-1 cells expressing wild type p53 at 5 to 50 uM incubated for 30 mins; format: ADME, cell-based; conditions: sjsa-1, 0.5 h, dose 5-50 µM
How it was run: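 For uptake kinetics, SJSA-1 cells in serum-free RPMI-1640 were incubated 30–120 min with 125I-labeled peptide, with or without 50 μM unlabeled parent peptide. Cells were washed with PBS and lysed, and uptake was normalized to protein (%/mg protein). Triplicates, mean ± SD.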

[6] = Biodistribution in Spleen of athymic mouse xenografted with human SJSA-1 cells at 166.5 kBq, iv after 24 hrs by automated gamma counting method; format: ADME, organism-based; conditions: in vivo; how it was run: as §2
[7] = Biodistribution in Kidney of athymic mouse xenografted with human SJSA-1 cells at 166.5 kBq, iv after 30 mins by automated gamma counting method; format: ADME, organism-based; conditions: in vivo, 0.5 h; how it was run: as §2

Drug uptake [1]: 0.34 % ID/g
Drug uptake [2]: 0.16 % ID/g
remaining at 1 h [3]: 98.2%
Drug uptake [4]: 0.95 % ID/g
Drug uptake [5]: 104 %/mg protein
Drug uptake [6]: 0.58 % ID/g
Drug uptake [7]: 3.06 % ID/g
Structure (SMILES): CC(=O)NC(CCCCNC(=O)c1cccc([125I])c1)C(=O)NCCCCCC(=O)N[C@H](C(=O)N[C@@H](CO)C(=O)N[C@@H](Cc1ccccc1)C(=O)N[C@@]1(C)CCCCCC/C=C/CCC[C@@](C)(C(=O)N[C@@H](CCC(=O)O)C(=O)N[C@@H](CC(N)=O)C(=O)N[C@@H](Cc2ccccc2)C(N)=O)NC(=O)[C@H](CC(C)C)NC(=O)[C@H](CC(C)C)NC(=O)[C@H](C)NC(=O)[C@H](Cc2c[nH]c3ccccc23)NC(=O)[C@H](Cc2ccc(O)cc2)NC(=O)[C@H](CCC(=O)O)NC1=O)[C@@H](C)O (some centres not stated)
